The text below walks through data of ChEMBL document CHEMBL4665798, “Novel Human Urate Transporter 1 Inhibitors as Hypouricemic Drug Candidates with Favorable Druggability” (J Med Chem, 2020).

Structures are written as SMILES.

Series [1] in a line: Cmax in male Kunming mouse at 50 mg/kg, po by LC-MS/MS analysis. The series is classed as ADME, organism-based. More on the design: route oral, dose 50 mg/kg. The conditions noted are these: in vivo. An outline of the steps: (§1)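 Male Kunming mice, ten in total, split into five groups; single oral dose in PEG 400/normal saline (70/30, v/v). Blood taken from submandibular or saphenous vein into K2EDTA tubes at 0.25, 0.5, 1, 2, 4, 8, 24, 48, 72 h. Plasma spun at about 4 °C and kept at -70 °C. Acetonitrile precipitation with dexamethasone internal standard, then LC-MS/MS against plasma standard curves.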

Series [2] is described as follows: Oral bioavailability in Sprague-Dawley rat at 20 mg/kg by LC-MS analysis. The series is classed as ADME, organism-based. As to conditions: in vivo.
The nature of series [3]: Cmax in male Kunming mouse at 2 mg/kg, po by LC-MS/MS analysis. Also on record: route oral, dose 2 mg/kg. The series is classed as ADME, organism-based. As to conditions: in vivo. In outline: as §1
Series [4] can be described thus: Cmax in Sprague-Dawley rat at 20 mg/kg, po by LC-MS analysis. The series is classed as ADME, organism-based. Also on record: route oral, dose 20 mg/kg. As to conditions: in vivo.
Series [5] in a line: Half-life in Sprague-Dawley rat at 20 mg/kg, po by LC-MS analysis. The conditions noted are these: in vivo. The series is classed as ADME, organism-based.
Series [6] can be described thus: Acute toxicity in Kunming mouse assessed as induction of abnormal behaviors by measuring clonic convulsion at 500 mg/kg, ig. The conditions noted are these: in vivo, po. The series is classed as organism-based.
The nature of series [7]: AUC (0 to infinity) in Sprague-Dawley rat at 20 mg/kg, po by LC-MS analysis. The conditions noted are these: in vivo. The series is classed as ADME, organism-based. More on the design: route oral, time infinity, dose 20 mg/kg.
A short description of series [8]: MRT (0 to infinity) in Sprague-Dawley rat at 20 mg/kg, po by LC-MS analysis. The series is classed as ADME, organism-based. As to conditions: in vivo.
A short description of series [9]: Tmax in male Kunming mouse at 2 mg/kg, po by LC-MS/MS analysis. The series is classed as ADME, organism-based. The conditions noted are these: in vivo. In outline: as §1
The nature of series [10]: Half-life in male Kunming mouse at 500 mg/kg, po by LC-MS/MS analysis. The series is classed as ADME, organism-based. As to conditions: in vivo. An outline of the steps: (§2)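 Male Kunming mice given oral compound in PEG 400/normal saline (70/30, V/V). Blood from submandibular or saphenous vein into K2EDTA tubes at 0.25 to 72 h. Plasma spun at 3200g near 4 °C, kept -70 °C, precipitated with acetonitrile plus dexamethasone internal standard. Quantified by LC-MS/MS against spiked blank-plasma standard curves.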

Series [11] in a line: Acute toxicity in male Kunming mouse assessed as change in body weight at 500 mg/kg, ig measured for 1 week. The series is classed as organism-based. As to conditions: in vivo, po, 168 h, time 1 weeks.
Series [12] can be described thus: Sub-acute toxicity in male Kunming mouse assessed as increase in body weight at 50 mg/kg, po administered once every second day for 14 days. The series is classed as organism-based. As to conditions: in vivo, 336 h, time 14 day.
Series [13] in a line: Acute toxicity in Kunming mouse assessed as induction of abnormal behaviors by measuring anorexia at 500 mg/kg, ig. The series is classed as organism-based. The conditions noted are these: in vivo, po.
Series [14] in a line: Cmax in male Kunming mouse at 500 mg/kg, po by LC-MS/MS analysis. The series is classed as ADME, organism-based. Also on record: route oral, dose 500 mg/kg. As to conditions: in vivo. An outline of the steps: as §2
Series [15] can be described thus: AUC (0 to infinity) in male Kunming mouse at 2 mg/kg, po by LC-MS/MS analysis. More on the design: time infinity, route oral, dose 2 mg/kg. The conditions noted are these: in vivo. The series is classed as ADME, organism-based. An outline of the steps:
as §1

A short description of series [16]: AUC (0 to t) in male Kunming mouse at 50 mg/kg, po by LC-MS/MS analysis. The series is classed as ADME, organism-based. Also on record: dose 50 mg/kg. The conditions noted are these: in vivo. An outline of the steps:
as §1

Series [17] is described as follows: AUC (0 to t) in Sprague-Dawley rat at 20 mg/kg, po by LC-MS analysis. More on the design: dose 20 mg/kg. The conditions noted are these: in vivo. The series is classed as ADME, organism-based.
Series [18] in a line: Tmax in male Kunming mouse at 500 mg/kg, po by LC-MS/MS analysis. The series is classed as ADME, organism-based. As to conditions: in vivo. An outline of the steps: as §2
Series [19] addresses Voltage-gated inwardly rectifying potassium channel KCNH2 (Homo sapiens, UniProt Q12809). Kind of series: Inhibition of human ERG expressed in HEK293 cells at -80 mV holding potential by whole cell voltage patch clamp assay. The series is classed as cell-based. In outline: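 Manual patch clamp on HEK293 cells stably expressing hERG, cultured at least 24 h at 37 °C, 5% CO2. Pipettes 3–5 MΩ. Current stabilized 3 min with vehicle before compound. Compound kept on until peak tail current stable (<5% change) for ~5 sweeps. Cisapride monohydrate used as reference.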

The nature of series [20]: Tmax in Sprague-Dawley rat at 10 mg/kg, po by LC-MS analysis. The series is classed as ADME, organism-based. As to conditions: in vivo. An outline of the steps:
(§3)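 Male Sprague-Dawley rats, two groups, dosed iv or orally; compound in PEG 400/normal saline (70/30, V/V). Oral blood from sinus jugularis at 5 min to 24 h, plasma by centrifugation at 2200 g, stored -20 °C. Plasma with internal standard precipitated by methanol, quantified by LC-MS against spiked blank-plasma standard curves. Mean ± SD, n = 5.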

The nature of series [21]: Half-life in Sprague-Dawley rat at 10 mg/kg, po by LC-MS analysis. The conditions noted are these: in vivo. The series is classed as ADME, organism-based. An outline of the steps: as §3
The nature of series [22]: MRT (0 to infinity) in Sprague-Dawley rat at 10 mg/kg, po by LC-MS analysis. The series is classed as ADME, organism-based. As to conditions: in vivo. An outline of the steps: as §3
In series [23] the target is T1, Solute carrier family 2, facilitated glucose transporter member 9 (Homo sapiens, UniProt Q9NRM0).
T1 sequence (Q9NRM0 whole entry): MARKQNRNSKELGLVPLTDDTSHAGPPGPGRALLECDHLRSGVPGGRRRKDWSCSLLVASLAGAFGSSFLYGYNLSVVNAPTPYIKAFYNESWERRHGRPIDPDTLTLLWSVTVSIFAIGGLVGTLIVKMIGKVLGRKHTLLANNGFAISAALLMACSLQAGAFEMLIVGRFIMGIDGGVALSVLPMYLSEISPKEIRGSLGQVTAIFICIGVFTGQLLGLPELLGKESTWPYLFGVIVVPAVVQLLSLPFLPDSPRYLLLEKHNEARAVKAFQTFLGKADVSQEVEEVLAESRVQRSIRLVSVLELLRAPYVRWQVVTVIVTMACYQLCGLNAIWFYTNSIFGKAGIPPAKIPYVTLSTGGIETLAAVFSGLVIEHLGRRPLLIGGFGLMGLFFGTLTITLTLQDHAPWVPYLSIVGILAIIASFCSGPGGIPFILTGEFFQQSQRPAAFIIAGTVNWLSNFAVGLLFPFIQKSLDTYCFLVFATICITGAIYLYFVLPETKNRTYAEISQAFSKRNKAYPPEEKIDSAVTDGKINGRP
Nature of the series: Inhibition of GLUT9 (unknown origin).

Sequence of Voltage-gated inwardly rectifying potassium channel KCNH2 (Q12809 whole entry): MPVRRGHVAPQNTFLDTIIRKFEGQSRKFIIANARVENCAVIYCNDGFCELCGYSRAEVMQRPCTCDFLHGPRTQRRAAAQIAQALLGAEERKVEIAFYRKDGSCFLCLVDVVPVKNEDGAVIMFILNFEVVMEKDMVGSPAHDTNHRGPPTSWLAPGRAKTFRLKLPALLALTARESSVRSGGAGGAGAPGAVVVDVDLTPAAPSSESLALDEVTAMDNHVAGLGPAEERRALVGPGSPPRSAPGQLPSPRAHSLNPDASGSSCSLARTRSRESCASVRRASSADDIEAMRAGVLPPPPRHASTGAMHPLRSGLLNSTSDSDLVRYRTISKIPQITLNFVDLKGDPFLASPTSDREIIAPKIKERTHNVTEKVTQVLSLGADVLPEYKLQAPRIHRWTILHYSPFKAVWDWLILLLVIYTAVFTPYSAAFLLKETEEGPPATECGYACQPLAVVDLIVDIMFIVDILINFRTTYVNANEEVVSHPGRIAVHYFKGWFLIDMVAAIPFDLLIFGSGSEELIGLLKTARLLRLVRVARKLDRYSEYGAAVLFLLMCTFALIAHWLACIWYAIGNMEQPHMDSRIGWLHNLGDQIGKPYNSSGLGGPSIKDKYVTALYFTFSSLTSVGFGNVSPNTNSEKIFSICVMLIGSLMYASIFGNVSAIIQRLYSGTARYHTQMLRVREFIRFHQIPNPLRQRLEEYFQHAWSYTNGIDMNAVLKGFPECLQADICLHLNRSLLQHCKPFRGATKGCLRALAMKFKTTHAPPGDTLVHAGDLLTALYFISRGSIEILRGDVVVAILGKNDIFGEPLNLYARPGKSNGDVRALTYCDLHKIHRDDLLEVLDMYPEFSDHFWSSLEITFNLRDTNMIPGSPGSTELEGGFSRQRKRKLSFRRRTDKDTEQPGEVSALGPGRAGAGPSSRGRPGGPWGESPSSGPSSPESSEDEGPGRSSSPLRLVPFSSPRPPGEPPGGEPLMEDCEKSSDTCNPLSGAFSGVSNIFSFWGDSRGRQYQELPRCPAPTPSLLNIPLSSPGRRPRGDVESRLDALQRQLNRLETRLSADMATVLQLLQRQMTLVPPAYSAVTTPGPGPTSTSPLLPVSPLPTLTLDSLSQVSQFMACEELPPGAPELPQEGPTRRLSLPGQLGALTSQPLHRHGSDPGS

For the molecule `CC(Sc1nc2ncccc2n1-c1ccc(C2CC2)c2ccccc12)C(=O)O` (racemic), the Cmax amounted to 37900 ng/mL in [1], 2080 ng/mL in series [3], 15500 ng/mL in series [4] and 149000 ng/mL in [14]. In series [2], this molecule registered a bioavailability of 76.3%. The half-life in series [5] was 3.4 h; in series [10] it was 3.9 h. The Activity result in [6], in series [11], in [12] and in series [13] was “Non-Toxic” each time. For the same molecule, the AUC(0-inf) in series [7] stood at 88800 ng·h/mL; in series [15] it was 13000 ng·h/mL. In series [8], the MRT inf was 5.3 h. The Tmax in [9] turned out to be 0.5 h; in [18], 18.7 h. Moreover, the results for the AUC(0-t) in series [16] and in series [17] were 335000 ng·h/mL and 53200 ng·h/mL, respectively. The molecule also had an IC50 in [19] greater than 30 µM.

`O=C(CSc1nnc(Br)n1-c1ccc(C2CC2)c2ccccc12)NS(=O)(=O)c1ccc(Br)cc1`: in series [20], the Tmax is 1.8 h. The Activity result in [6], in [11], in [12] and in series [13] was “Non-Toxic” each time. Besides, the half-life in series [21] is 3.4 h. Further, in series [22], the MRT inf amounted to 5.6 h. The same molecule returned an IC50 in [23] of 31.7 µM.

The Cmax is the maximum level reached in the sampled fluid or tissue. For orientation: bioavailability means the share of a dose that reaches the circulation, judged against a reference dose that is usually intravenous. Low values mean little systemic uptake, high ones much systemic uptake. The half-life is the time in which the quantity being followed falls by half. A lower half-life goes with rapid decline. Broadly, the AUC(0-inf) is total exposure, with the tail of the curve extrapolated. A high value points to high exposure. The term MRT inf denotes the average time that molecules of a dose stay in the body. One may read the Tmax as the time from dosing to the highest level. A word on the AUC(0-t): it is the area under the concentration-time curve up to a stated or last time point. High values mean high exposure, low ones low exposure. The term IC50 denotes the concentration needed to halve the response being measured. A higher IC50 goes with weaker potency.
